The values below come from ChEMBL document CHEMBL1131304, “Epidoxoform: a hydrolytically more stable anthracycline-formaldehyde conjugate toxic to resistant tumor cells” (J Med Chem, 1998).

Data set [1] is described as follows: Compound was evaluated for its half life at 37 degree Centigrade.
Data set [2] is described as follows: Compound was evaluated for its half life at 25 degree Centigrade.
For data set [3], the system named is MCF7. Nature of the data set: Compound was tested for its toxicity against human breast cancer cells(MCF-7). The data set is classed as functional, cell-based. Summed up:
(§1)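 MCF-7 and MCF-7/ADR cells were grown at 37 °C in 5% CO2 in phenol red-free RPMI 1640 with 10% FBS, 2 mM L-glutamine, 25 mM HEPES and penicillin/streptomycin. MCF-7/ADR medium also held 5 μM doxorubicin. Cells were exposed to drug for 3 h in RPMI 1640/10% FBS/1% DMSO, then stained by crystal violet. IC50 was given as nmolar equiv/L.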

The subject of data set [4] is MCF7. Nature of the data set: (§2) Compound was tested for its toxicity against doxorubicin resistant human breast cancer cells (MCF-7/ADR). The data set is classed as functional, cell-based. Put shortly:
as §1

In data set [5] the test system is NCI/ADR-RES. Described as §2. The data set is classed as functional, cell-based. Put shortly: as §1

The term half-life denotes the time in which the quantity being followed falls by half. A lower half-life goes with rapid decline. Consider `COc1cccc2c1C(=O)c1c(O)c3c(c(O)c1C2=O)C[C@@](O)(C(=O)CO)C[C@@H]3O[C@@H]1C[C@@H](N)[C@H](O)[C@@H](C)O1`, for which the half-life in data set [1] came out at 15 min; in data set [2] it was 35 min.

With `COc1cccc2c1C(=O)c1c(O)c3c(c(O)c1C2=O)C[C@@](O)(C(C)=O)C[C@@H]3OC1CC2C(OCN2CN2COC3C(C)OC(O[C@H]4C[C@](O)(C(C)=O)Cc5c(O)c6c(c(O)c54)C(=O)c4c(OC)cccc4C6=O)CC32)C(C)O1` (some centres undefined) [DAUNOFORM], the IC50 is reported as 8 nM equiv l-1 in data set [3] and 10 nM equiv l-1 in data set [4].

For the molecule `COc1cccc2c1C(=O)c1c(O)c3c(c(O)c1C2=O)C[C@@](O)(C(C)=O)C[C@@H]3O[C@H]1C[C@H](N)[C@H](O)[C@H](C)O1` [DAUNORUBICIN], the IC50 in data set [3] was found to be 60 nM equiv l-1; in data set [5] it was 2000 nM equiv l-1.

For the molecule `COc1cccc2c1C(=O)c1c(O)c3c(c(O)c1C2=O)C[C@@](O)(C(=O)CO)C[C@@H]3OC1CC2C(OCN2CN2COC3C(C)OC(O[C@H]4C[C@](O)(C(=O)CO)Cc5c(O)c6c(c(O)c54)C(=O)c4c(OC)cccc4C6=O)CC32)C(C)O1` (some centres undefined) [DOXOFORM], the IC50 in data set [3] was 2 nM equiv l-1; in data set [5], 1 nM equiv l-1.

As for `COc1cccc2c1C(=O)c1c(O)c3c(c(O)c1C2=O)C[C@@](O)(C(=O)CO)C[C@@H]3O[C@H]1C[C@H](N)[C@H](O)[C@H](C)O1` [DOXORUBICIN], the figures for the IC50 in data set [3] and in data set [5] were 300 nM equiv l-1 and 10000 nM equiv l-1, respectively.

For `COc1cccc2c1C(=O)c1c(O)c3c(c(O)c1C2=O)C[C@@](O)(C(=O)CO)C[C@@H]3O[C@H]1C[C@H]2C(OCN3CN2CO[C@H]2[C@@H](C)O[C@@H](O[C@H]4C[C@](O)(C(=O)CO)Cc5c(O)c6c(c(O)c54)C(=O)c4c(OC)cccc4C6=O)C[C@@H]23)[C@H](C)O1` (some centres undefined) [EPIDOXOFORM], the IC50 in data set [3] worked out at 65 nM equiv l-1; in data set [5], 70 nM equiv l-1.

As for `COc1cccc2c1C(=O)c1c(O)c3c(c(O)c1C2=O)C[C@@](O)(C(=O)CO)C[C@@H]3O[C@H]1C[C@H](N)[C@@H](O)[C@H](C)O1` [EPIRUBICIN], the IC50 in data set [3] was 200 nM equiv l-1; in data set [5] it was greater than 10000 nM equiv l-1.
